Test results as given in PubChem BioAssay.
Activity calls are given as the source filed them.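 How the source made its calls, unless noted: active means NADPH fluorescence slope more negative than the mean of all samples by about 3 SD, 99.7% confidence; inactive means the rest.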

Legend:
[1] = inhibitors of TNFa-induced NFkB p65 translocation, primary screen, imaging, HUVEC, MLSMR starter and 10KST1 sets (AID 438;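 active means inhibition above 20% together with a positive visual image hit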;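 further: compound added about 3h40 before a 20 min TNFalpha stimulation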;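 on inhibition: signal is the nuclear over cytoplasmic p65 intensity ratio per well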); details: HUVEC TNFa-induced p65 nuclear translocation; cell count: measured here: nuclei count (cytotoxicity indicator), at 2.08 µM; inhibition: at 2 µM, stronger effect = higher value, 0% TNFa-plus-vehicle, 100% no-TNFa wells
[2] = endothelial E-selectin expression blockers – imaging, HUVEC, immunofluorescence, MLSMR starter and 10KST1 sets, primary screen (AID 487;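 active means visually confirmed hit in the image check and inhibition above 20%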;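 on inhibition: signal is fraction of cell area covered by stained E-selectin grains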;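 on nuclei count: 100% = median nuclei count of all wells on the same plate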); details: HUVEC TNFalpha-induced E-selectin immunofluorescence imaging, at 2 µM; inhibition: stronger effect = higher value; nuclei count: measured here: cell number, toxicity
[3] = Primary imaging screen for DUSP6 inhibitors that restore phospho-Erk in transfected HeLa cells, chemical complementation (AID 609;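 active means compounds giving at least 50% inhibition in the cell-based MKP-3 phosphatase rescue imaging test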;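 on inhibition: phospho-Erk level distribution per well compared with pooled transfected vehicle control wells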); details: HeLa MKP-3 transfected, phospho-Erk imaging KS statistic, at 10 µM, cells stimulated with TPA for 15 min
[4] = molecular target: Dual specificity protein phosphatase 6 (Homo sapiens) (UniProt Q16828); assay: as above; details: HeLa MKP-3 transfected, phospho-Erk imaging KS statistic; at 10 µM; stronger effect = higher value; cells stimulated with TPA for 15 min
Dual specificity protein phosphatase 6 (Homo sapiens), sequence (Q16828 whole entry, looked up): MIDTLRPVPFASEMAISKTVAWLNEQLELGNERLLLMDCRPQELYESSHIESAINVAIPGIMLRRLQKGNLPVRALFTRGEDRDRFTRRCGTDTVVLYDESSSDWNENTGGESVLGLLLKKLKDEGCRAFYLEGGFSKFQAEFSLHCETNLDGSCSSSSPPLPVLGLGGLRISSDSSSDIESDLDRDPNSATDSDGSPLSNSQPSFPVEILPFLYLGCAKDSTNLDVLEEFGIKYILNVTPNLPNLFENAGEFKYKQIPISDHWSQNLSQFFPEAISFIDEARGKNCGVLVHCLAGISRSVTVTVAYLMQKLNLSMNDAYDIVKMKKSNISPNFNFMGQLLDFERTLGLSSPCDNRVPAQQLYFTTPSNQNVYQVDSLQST

[5] = molecular target: Voltage-gated potassium channel subunit beta-2 (Rattus norvegicus) (UniProt P62483); assay: inhibitors of rat Kvbeta2 reductase activity – biochemical, NADPH fluorescence, primary screen (AID 622;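 active means fluorescence slope higher than the sample average by over 3 SD, cut at about -0.22 in these data, passing the limit was not always enough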;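 further: slope of raw intensity against log time taken from 70 to 1610 s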); details: recombinant KvBeta, 4-cyanobenzaldehyde reduction, at 10 µM, stronger effect = higher value
Voltage-gated potassium channel subunit beta-2 (Rattus norvegicus), sequence (P62483 whole entry, looked up): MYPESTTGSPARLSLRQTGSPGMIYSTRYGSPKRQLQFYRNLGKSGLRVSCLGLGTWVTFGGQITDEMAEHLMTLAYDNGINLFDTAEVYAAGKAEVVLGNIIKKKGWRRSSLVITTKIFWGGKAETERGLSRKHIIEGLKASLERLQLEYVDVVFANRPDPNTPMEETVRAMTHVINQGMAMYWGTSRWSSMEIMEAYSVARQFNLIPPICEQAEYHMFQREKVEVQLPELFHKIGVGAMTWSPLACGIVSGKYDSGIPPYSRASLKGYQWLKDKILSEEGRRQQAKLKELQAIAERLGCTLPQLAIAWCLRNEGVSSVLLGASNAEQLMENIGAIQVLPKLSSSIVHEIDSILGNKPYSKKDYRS

[6] = molecular target: Voltage-gated potassium channel subunit beta-2 (Rattus norvegicus) (UniProt P62483); assay: enhancers of rat Kvbeta2 NADPH turnover – biochemical, NADPH fluorescence, primary screen (AID 623); details: Recombinant KvBeta, NADPH fluorescence decrease slope, 10 min; at 10 µM; stronger effect = lower value;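 further: fluorescence intensity change per second fitted from 20 to 320 s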
[7] = molecular target: Muscarinic acetylcholine receptor M4 (Homo sapiens) (UniProt P08173); assay: M4-linked GIRK flux change, two-sided – cell-based, HEK293 M4/GIRK, thallium flux, BTC-AM, M4 allosteric agonist project, primary screen (AID 625;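 active means fluorescence slope after compound addition differing from the mean of all tested samples at 99.7% confidence, mostly higher but some lower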;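 further: thallium influx through GIRK channels coupled to M4 in HEK293 cells with BTC-AM dye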); details: at 10 µM, actives lie on both sides
Muscarinic acetylcholine receptor M4 (Homo sapiens), sequence (P08173 whole entry, looked up): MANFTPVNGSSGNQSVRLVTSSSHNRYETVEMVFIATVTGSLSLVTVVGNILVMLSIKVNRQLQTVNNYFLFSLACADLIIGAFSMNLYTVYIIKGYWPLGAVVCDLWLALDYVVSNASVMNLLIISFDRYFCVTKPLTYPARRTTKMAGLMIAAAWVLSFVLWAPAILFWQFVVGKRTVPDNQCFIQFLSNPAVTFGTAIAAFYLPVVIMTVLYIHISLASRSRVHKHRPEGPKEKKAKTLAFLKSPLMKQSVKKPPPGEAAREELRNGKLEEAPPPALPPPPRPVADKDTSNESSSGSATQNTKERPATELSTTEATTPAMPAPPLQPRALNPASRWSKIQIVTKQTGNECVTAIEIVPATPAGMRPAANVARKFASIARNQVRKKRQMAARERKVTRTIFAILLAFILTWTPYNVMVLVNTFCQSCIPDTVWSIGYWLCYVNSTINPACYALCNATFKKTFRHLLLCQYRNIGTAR
In short: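 Material – HEK293 cells with M4 receptor and GIRK channels · Buffer or medium – pH 7.3 thallium assay buffer · Doses – one dose, 10 µM final · Timing – cells overnight at 37 °C, BTC-AM loading 1 h, reads 2 min total · Measured by – kinetic fluorescence with BTC-AM dye · Controls – carbachol and DMSO controls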

[8] = inhibitors of larval lipid processing in zebrafish, primary screen, whole organism, PED6 fluorescence, gall bladder and intestine (AID 686;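 active means a full or partial loss of lipid-probe fluorescence in the fish gall bladder, intestine or both, judged by eye; inactive means no fluorescence loss, or compound toxic to the fish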;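 further: larvae 5 to 7 days old with five fish per well; signal comes from phospholipase A2 cleavage of quenched PED6 carried via bile; overnight exposure to compound and PED6 before scoring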); details: Zebrafish larvae PED6 lipid processing, fluorescence scoring; screened at 20 µM (by protocol)
In short: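 system = live zebrafish larvae aged 5-7 days, whole organism | probe or stimulus = ingested quenched lipid PED6 at 100 nM | doses = 20 µM single dose | timing = overnight exposure | detection = fluorescence microscopy with visual scoring of gall bladder and intestine | read-out = visual per-well fluorescence inhibition score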

[9] = loss of swimming-algae plug formation – whole organism, Chlamydomonas reinhardtii, WT vs cilia-less mutant, absorbance, 96-well, primary screen (AID 463189;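 active means inhibition at or above 50% relative to wild type and mutant plate controls; inactive means inhibition below 50%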;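 further: 0% = wild type cc124 cells in DMSO and 100% = ciliumless bld1 mutant cells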); details: Chlamydomonas reinhardtii gravitaxis, OD600 absorbance, 2 days; at 10 µM; stronger effect = higher value
[10] = measured here: cell density z-score
[11] = measured here: nuclear c-Myc green intensity z-score
[12] = measured here: nuclear pErk red intensity z-score, stronger effect = higher value

Row | SMILES | cell count [1] | inhibition [1] | inhibition [2] | nuclei count [2] | z-score [3, 10] | z-score [3, 11] | z-score [3, 12] | inhibition [4] | fluorescence slope [5] | NADPH fluorescence slope [6] | fluorescence slope [7] | outcome [8] | inhibition [9]
1 | Cc1nc2c(o1)CCc1ccccc1C2N1CCN(C)CC1 (stereo unspecified) | 557 | 1.3% (inactive) | -37.3% (inactive) | 103% | 0.777 | -1.51 | 1.56 | 17.8% (inactive) | -0.412 (inactive) | -3.4e-05 (inactive) | 0.00552 (inactive) | inactive | 29.5% (inactive)
2 | CC12CN3CC(C)(CN(C1)C3c1ccc(Cl)cc1Cl)C2O (stereo unspecified) | 486 | -4% (inactive) | -90.6% (inactive) | 121% | -2.88 | 1.19 | -1.32 | -0.584% (inactive) | -0.52 (inactive) | -6.5e-05 (inactive) | 0.0049 (inactive) | inactive | -8.3% (inactive)
3 | O=C(Nc1ccccn1)c1ccc(=O)[nH]n1 | 634 | 4.2% (inactive) | -92.2% (inactive) | 134% | 0.857 | -1.57 | -0.248 | 6.51% (inactive) | -0.475 (inactive) | -0.0002 (inactive) | 0.00627 (inactive) | inactive | 20.6% (inactive)
4 | C=C(C)CSc1nc(N)c2c3c(sc2n1)CCC3 | 394 | -3.4% (inactive) | 2.9% (inactive) | 149% | -1.07 | 1.64 | -0.412 | 5.42% (inactive) | -0.451 (inactive) | -0.000115 (inactive) | 0.00788 (inactive) | inactive | -7.33% (inactive)
5 | COc1cccc(-c2nc(N3CCCCC3C)c3ccccc3n2)c1O (stereo unspecified) | 676 | 1% (inactive) | 32.7% (inactive) | 154% | -0.111 | 1.23 | 0.615 | -5.62% (inactive) | -0.465 (inactive) | -7.5e-05 (inactive) | 0.0038 (inactive) | inactive; toxic | 9.9% (inactive)
6 | CCCC(CCC(=O)Nc1ccc(C(=O)OCC)cc1)C(=O)O (stereo unspecified) | 368 | -0.1% (inactive) | -147% (inactive) | 152% | -0.648 | 0.519 | -0.661 | 20.2% (inactive) | -0.484 (inactive) | -4.5e-05 (inactive) | 0.0051 (inactive) | inactive | -0.026% (inactive)
7 | CN(C)c1nc(OCCNC(=O)Nc2ccccc2)nc(N(C)C)n1 | 519 | -7.6% (inactive) | -47.8% (inactive) | 104% | 0.724 | -0.537 | -0.187 | 5.42% (inactive) | -0.522 (inactive) | 5.3e-05 (inactive) | 0.00455 (inactive) | inactive | 36.3% (inactive)
